Measured values published in ChEMBL document CHEMBL1154042, “2-Oxoamide inhibitors of phospholipase A2 activity and cellular arachidonate release based on dipeptides and pseudodipeptides” (Bioorg Med Chem, 2009).

Legend:
RAW264.7 [1] = assay: Antiinflammatory activity in mouse RAW264.7 cells assessed as inhibition of Kdo2 lipid-A-stimulated arachidonic acid release at 25 uM for 1 hr; type: functional; details: for inhibition at 25 µM: RAW264.7, 1 h
Outline: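 RAW 264.7 macrophages plated at 2 × 10^6 cells per well and left to adhere overnight. Preincubated 30 min with 25 μM inhibitor, then stimulated with Kdo2-Lipid A. Supernatants collected 1 h later. AA extracted and measured by HPLC-MS, normalized to pmol AA per million cells via DNA quantitation.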

[2] = molecular target: T1, Cytosolic phospholipase A2 (Homo sapiens) (UniProt P47712); assay: Inhibition of human group-4A cPLA2 at 0.091 mole fraction by mixed micellar assay
T1 sequence (whole entry): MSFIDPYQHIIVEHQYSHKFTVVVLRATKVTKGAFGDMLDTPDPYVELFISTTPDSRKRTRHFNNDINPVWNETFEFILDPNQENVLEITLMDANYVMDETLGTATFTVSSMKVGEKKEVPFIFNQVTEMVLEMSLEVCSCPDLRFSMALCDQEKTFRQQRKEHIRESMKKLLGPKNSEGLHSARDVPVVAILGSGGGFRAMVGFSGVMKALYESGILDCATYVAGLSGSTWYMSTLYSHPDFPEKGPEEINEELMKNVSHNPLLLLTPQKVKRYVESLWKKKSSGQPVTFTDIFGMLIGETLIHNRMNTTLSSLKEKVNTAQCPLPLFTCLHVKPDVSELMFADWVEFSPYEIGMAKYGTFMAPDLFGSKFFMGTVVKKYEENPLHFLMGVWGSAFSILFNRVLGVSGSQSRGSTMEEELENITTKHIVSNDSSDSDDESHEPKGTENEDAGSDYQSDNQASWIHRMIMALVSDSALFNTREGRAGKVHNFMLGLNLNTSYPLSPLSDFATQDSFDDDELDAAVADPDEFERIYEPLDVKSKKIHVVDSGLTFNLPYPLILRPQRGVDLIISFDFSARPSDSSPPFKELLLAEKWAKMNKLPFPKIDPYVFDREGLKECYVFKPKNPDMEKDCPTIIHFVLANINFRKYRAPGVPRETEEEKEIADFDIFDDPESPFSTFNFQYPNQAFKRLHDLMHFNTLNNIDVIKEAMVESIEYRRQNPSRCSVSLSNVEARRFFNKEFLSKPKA
Outline: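 Modified Dole assay, single point at 0.091 mole fraction inhibitor. Mixed micelles: 400 μM Triton X-100, 97 μM PAPC, 1.8 μM 14C-PAPC, 3 μM PIP2. Buffer: 100 mM HEPES pH 7.5, 90 μM CaCl2, 2 mM DTT, 0.1 mg/ml BSA. Percent inhibition reported.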

[3] = molecular target: T2, 85/88 kDa calcium-independent phospholipase A2 (Homo sapiens) (UniProt O60733); assay: Inhibition of human group-6A iPLA2 at 0.091 mole fraction by mixed micellar assay
T2 sequence (whole entry): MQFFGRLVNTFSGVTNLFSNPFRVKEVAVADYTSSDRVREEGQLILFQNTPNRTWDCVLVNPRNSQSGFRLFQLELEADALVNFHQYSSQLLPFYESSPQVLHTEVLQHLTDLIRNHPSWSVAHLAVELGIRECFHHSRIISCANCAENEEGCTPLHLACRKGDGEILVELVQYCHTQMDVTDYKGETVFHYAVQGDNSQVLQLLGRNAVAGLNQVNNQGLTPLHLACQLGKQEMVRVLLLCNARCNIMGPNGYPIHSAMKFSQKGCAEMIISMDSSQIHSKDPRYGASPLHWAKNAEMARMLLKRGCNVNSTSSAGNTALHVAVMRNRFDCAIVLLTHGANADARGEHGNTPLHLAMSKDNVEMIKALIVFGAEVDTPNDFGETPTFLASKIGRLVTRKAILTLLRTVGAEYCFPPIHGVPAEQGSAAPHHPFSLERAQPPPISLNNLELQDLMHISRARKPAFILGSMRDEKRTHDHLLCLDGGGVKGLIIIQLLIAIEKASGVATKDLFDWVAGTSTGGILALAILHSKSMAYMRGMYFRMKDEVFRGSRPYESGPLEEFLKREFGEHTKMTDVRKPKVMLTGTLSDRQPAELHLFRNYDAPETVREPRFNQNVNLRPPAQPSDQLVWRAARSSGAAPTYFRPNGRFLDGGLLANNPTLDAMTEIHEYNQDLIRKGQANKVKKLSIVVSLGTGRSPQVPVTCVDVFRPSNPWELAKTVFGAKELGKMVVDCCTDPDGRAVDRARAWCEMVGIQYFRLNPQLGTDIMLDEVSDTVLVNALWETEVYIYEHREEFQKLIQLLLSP
Outline: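 Modified Dole assay, percent inhibition at 0.091 mole fraction inhibitor. Micelles were either 400 μM Triton X-100, 99 μM DPPC, 1.5 μM 14C-DPPC in 200 mM HEPES pH 7.0, 1 mM ATP, 2 mM DTT, 0.1 mg/ml BSA, or 400 μM Triton X-100, 98.3 μM PAPC, 1.7 μM 14C-PAPC in 100 mM HEPES pH 7.5, 2 mM ATP, 4 mM DTT.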

[4] = molecular target: T3, Phospholipase A2 group V (Homo sapiens) (UniProt P39877); assay: Inhibition of human group-5 sPLA2 at 0.091 mole fraction by mixed micellar assay
T3 sequence (whole entry): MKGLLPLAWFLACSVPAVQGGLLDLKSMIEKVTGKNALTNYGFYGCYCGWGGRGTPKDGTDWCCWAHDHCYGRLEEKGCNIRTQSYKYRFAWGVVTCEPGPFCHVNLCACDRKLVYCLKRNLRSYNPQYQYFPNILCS
Outline: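 Radiometric modified Dole assay screening at 0.091 mole fraction inhibitor, giving percent inhibition. Mixed micelles of 400 μM Triton X-100, 99 μM DPPC and 1.5 μM 14C-DPPC in 50 mM Tris pH 8.0 with 5 mM CaCl2.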

RAW264.7 [5] = assay: Antiinflammatory activity in mouse RAW264.7 cells assessed as inhibition of Kdo2 lipid-A-stimulated arachidonic acid release after 1 hr; type: functional, cell-based; details: RAW264.7, 1 h
Outline: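 RAW 264.7 macrophages grown in DMEM with 10% FBS, 2 mM glutamine, penicillin/streptomycin and non-essential amino acids at 37 °C, 5% CO2. Plated at 2 × 10^6 cells per well, adhered overnight. Inhibitor added 30 min before Kdo2-Lipid A, supernatants taken 1 h after stimulation. AA extracted and quantitated by HPLC-MS, normalized to pmol per million cells by DNA quantitation. IC50 = concentration giving half of the maximal inhibition seen.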

SMILES	inhibition [2]	inhibition [3]	inhibition [4]	inhibition at 25 µM (RAW264.7 [1])	further results
CCCCCCCCCCC(=O)C(=O)N[C@@H](CCC(=O)OC)COC(=O)NCCCCCCCC					Activity (RAW264.7 [1]): Toxic
CCCCCCCCCCCCCCC(=O)C(=O)N[C@H](C(=O)NCC(=O)OC)C(C)C	25%	< 25%	< 25%		
CCCCCCCCCCCCCCC(=O)C(=O)NCCCC(=O)OCC					Activity (RAW264.7 [1]): Toxic
CCCCCCCCCCCCCCC(=O)C(=O)N[C@@H](CCCC)COCC(=O)O	> 90%	< 25%	< 25%		IC50 (RAW264.7 [5]): 2 µM
CCCCCCCCCCCCCCC(=O)C(=O)N[C@H](CCC(=O)O)CC(C)C				6%	IC50 (RAW264.7 [5]): 25 µM
CCCCCCCCCCCCCC(=O)C(=O)N[C@@H](CCCC)CCCCC(=O)O					Activity (RAW264.7 [1]): Toxic
CCCCCCCCCCCCCCC(=O)C(=O)N[C@@H](CCCC)C(=O)NCC(=O)O	> 90%	< 25%	< 25%		
CCCCCCCCCCCCCCC(=O)C(=O)N[C@@H](C)CCC(=O)OC(C)(C)C					Activity (RAW264.7 [1]): Toxic
CCCCCCCCCCCCCCC(=O)C(=O)NCCC(=O)OC(C)(C)C					Activity (RAW264.7 [1]): Toxic
CCCCCCCCCCCCCCC(=O)C(=O)NCCCCC(=O)OC(C)(C)C				59%	
CCCCCCCCCCCCCCC(=O)C(=O)N[C@@H](CCCC)CCC(=O)O				30%	IC50 (RAW264.7 [5]): 25 µM
CCCCCCCCCCC(=O)C(=O)N[C@@H](CCCC)CCC(=O)O				62%	IC50 (RAW264.7 [5]): 10 µM
CCCCCCCCCCCCCCC(=O)C(=O)NCCCC(=O)N(C)S(=O)(=O)c1ccc(C)cc1					Activity (RAW264.7 [1]): Toxic
CCCCCCCCCCCCCCC(=O)C(=O)N[C@@H](CCCC)CCC(=O)OC					Activity (RAW264.7 [1]): Toxic
CCCCCCCCCCCCCCC(=O)C(=O)NCC(=O)OC				68%	
CCCCCCCCCCCCCCC(=O)C(=O)N[C@H](/C=C/C(=O)OC)CCCC					Activity (RAW264.7 [1]): Toxic
CCCCCCCCCCCCCCC(=O)C(=O)N[C@@H](CCCC)CCCC(=O)O				30%	IC50 (RAW264.7 [5]): 7 µM
CCCCCCCCCCC(=O)C(=O)N[C@@H](CCCC)C(=O)O				79%	
CCCCCCCCCCCCCCC(=O)C(=O)N[C@H](/C=C/C(=O)OCC)CCCC				11%	
CCCCCCCCCCCCCCC(=O)C(=O)N[C@H](/C=C/C=C/C(=O)O)CCCC				74%	
CCCCCCCCCCCCCCC(=O)C(=O)N[C@H](/C=C/C(=O)O)CCCC				16%	IC50 (RAW264.7 [5]): 25 µM
CCCCCCCCCCCCCCC(=O)C(=O)NCCCC(=O)O				27%	IC50 (RAW264.7 [5]): 25 µM

Second part, led by results:

inhibition [2]	inhibition [3]	inhibition [4]	SMILES	inhibition at 25 µM (RAW264.7 [1])	further results
> 90%	> 90%	65%	CCCCCCCCCCCCCCC(=O)C(=O)N[C@@H](CCCC)C(=O)NCC(=O)OC		
> 90%	> 90%	78%	CCCCCCCCCCCCCCC(=O)C(=O)N[C@H](C(=O)NCC(=O)OC(C)(C)C)C(C)C	30%	
44%	81%	57%	CCCCCCCCCCCCCCC(=O)C(=O)N[C@@H](CCCC)COCC(=O)OC(C)(C)C		
52%	> 90%	81%	CCCCCCCCCCCCCCC(=O)C(=O)N[C@@H](CCCC)COCC(=O)OCC		
> 90%	> 90%		CCCCCCCCCCCCCCC(=O)C(=O)NCCCC(=O)COCC		
> 90%	< 25%	< 25%	CCCCCCCCCCCCCCC(=O)C(=O)N[C@H](C(=O)NCC(=O)O)C(C)C		
73%	> 90%	63%	CCCCCCCCCCCCCCC(=O)C(=O)N[C@@H](CCCC)C(=O)NCC(=O)OCC		
72%	> 90%	59%	CCCCCCCCCCCCCCC(=O)C(=O)N[C@@H](CCCC)C(=O)NCC(=O)OC(C)(C)C		
> 90%	< 25%		CCCCCCCCCCCCCCC(=O)C(=O)NCCCC(=O)CO		
